# Assay results from ChEMBL document CHEMBL3603824, “Evaluation of spiropiperidine hydantoins as a novel class of antimalarial agents” (Bioorg Med Chem, 2015).
# The source made the active and inactive calls. The rule behind the calls is not given here.
# Key:
# Plasmodium falciparum [1] = experiment: Antimalarial activity against chloroquine-sensitive Plasmodium falciparum 3D7 infected in human erythrocytes assessed as inhibition of parasite growth after 72 hrs by SYBR Green I method; format: functional, organism-based; settings: 3D7, 72 h
# Method in brief: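 P. falciparum 3D7 grown in human erythrocytes (2% hematocrit) in RPMI1640 with Hepes, hypoxanthine, glucose, bicarbonate and Albumax I under 5% CO2/5% O2/90% N2. 10 mM DMSO stocks, 3-fold serial dilutions. Quadruplicate wells at 0.5% parasitemia, 0.1% DMSO final, 72 h at 37 °C. SYBR Green I lysis buffer added, 1 h dark, fluorescence 497/520. IC50 by four-parameter logistic fit.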
# HepG2 = experiment: Cytotoxicity against human HepG2 cells assessed as inhibition of cell viability after 72 hrs by PrestoBlue Cell Viability Reagent based assay; settings: HepG2, 72 h
# Method in brief: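 HepG2 kept in DMEM with 10% FBS and L-glutamine on poly-D-lysine at 37 °C, 5% CO2. Seeded 10,000 cells/well, allowed to adhere at least 4 h, then exposed to compound for 72 h. PrestoBlue added for 30 min at 37 °C, fluorescence Ex 560/Em 590 nm. IC50 by nonlinear regression.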
# Liver = experiment: Half-life in mouse liver microsomes at 1 uM by LC-MS/MS analysis; format: ADME
# Method in brief: (§1)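 Compound at 1 μM with liver microsomes (mouse, rat or human), 1.2 mM NADPH, 3.3 mM MgCl2, 100 mM potassium phosphate pH 7.4, at 37 °C. Aliquots taken at 0, 5, 10, 20 and 30 min and quenched in ice-cold acetonitrile with internal standard. Centrifuged supernatant run by LC-MS/MS. Half-life from analyte/internal standard peak-area ratios.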
# Rattus norvegicus [2] = experiment: Oral bioavailability in Sprague-Dawley rat at 5 mg/kg by LC-MS analysis; format: ADME, organism-based; settings: in vivo
# Liver microsome [3] = experiment: Half-life in rat liver microsomes at 1 uM by LC-MS/MS analysis; format: ADME; method in brief: as §1
# [4] = Half-life in Sprague-Dawley rat at 1 mg/kg, iv and 5 mg/kg, po by LC-MS analysis; format: ADME, organism-based; settings: in vivo
# Plasmodium [5] = experiment: Inhibition of Plasmodium plamepsin 4 using EDANS-CO-CH2-CH2-CO-ALERMFLSFP-Dap(DABCYL)OH as substrate up to 10 uM after 60 mins by fluorescence assay
# Method in brief: (§2)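 Recombinant PM-2 or PM-4, purified and activated at 0.3 mg/ml in pH 4.5 citrate, 0.1% Tween-20, 50 mM DTT for 40 min at RT. Then diluted in 50 mM sodium acetate pH 4.7, 0.01% Tween-20. Serially diluted compounds added, followed by peptide substrate at 20 μM final. Run 60 min at RT, fluorescence Ex/Em 360/535 nm. IC50 derived from the curve.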
# Plasmodium falciparum [6] = experiment: Antimalarial activity against multidrug-resistant Plasmodium falciparum Dd2 infected in human erythrocytes assessed as inhibition of parasite growth after 72 hrs by SYBR Green I method; format: functional, organism-based; settings: Dd2, 72 h
# Method in brief: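 SYBR Green I growth assay in human erythrocytes. DMSO stocks (10 mM), 3-fold serial dilutions, then diluted 500-fold into medium and added in quadruplicate. Final conditions: 2% hematocrit, 0.5% parasitemia, 0.1% DMSO. Incubated 72 h at 37 °C. Lysis buffer with SYBR Green I added, 1 h at room temperature in the dark. Fluorescence read at 497/520 nm. IC50 from four-parameter logistic nonlinear regression.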
# Rattus norvegicus [7] = experiment: Volume of distribution in Sprague-Dawley rat at 1 mg/kg, iv and 5 mg/kg, po by LC-MS analysis; format: ADME, organism-based; settings: in vivo
# [8] = target: Beta-secretase 1 (Homo sapiens) (UniProt P56817); experiment: Inhibition of human recombinant BACE1 using Mca-SEVNLDAEFRK(Dnp)RR-NH2 as substrate up to 10 uM by FRET assay
# Method in brief: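 Recombinant human BACE1 at 20 ng/µl, activated 15 min at RT in 100 mM sodium acetate pH 4.0. FRET substrate added at 20 uM final. Run 60 min at RT, time-resolved fluorescence Ex/Em 360/460 nm. IC50 by nonlinear regression.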
# [9] = target: T1, Cathepsin E (Homo sapiens) (UniProt P14091); experiment: Inhibition of human recombinant cathepsin E using Mca-PLGL-Dpa-AR-NH2 as substrate up to 10 uM by FRET assay
# T1 sequence (whole entry): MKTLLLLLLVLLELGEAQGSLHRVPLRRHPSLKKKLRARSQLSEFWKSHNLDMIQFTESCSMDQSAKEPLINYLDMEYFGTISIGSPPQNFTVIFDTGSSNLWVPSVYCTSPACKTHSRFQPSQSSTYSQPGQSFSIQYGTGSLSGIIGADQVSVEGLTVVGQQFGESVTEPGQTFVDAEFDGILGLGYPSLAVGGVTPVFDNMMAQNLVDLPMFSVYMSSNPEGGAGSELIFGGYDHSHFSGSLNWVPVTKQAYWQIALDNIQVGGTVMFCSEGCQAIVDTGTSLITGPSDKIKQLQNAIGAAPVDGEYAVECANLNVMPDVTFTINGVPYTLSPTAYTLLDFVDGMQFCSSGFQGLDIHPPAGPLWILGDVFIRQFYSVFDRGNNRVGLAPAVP
# Method in brief: (§3)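 Recombinant human cathepsin D at 20 ng/µl and cathepsin E at 1 ng/µl, each activated 30 min at RT in 0.1 M NaOAc, 0.2 M NaCl, pH 3.5. FRET substrate added at 20 uM final. Run 60 min at RT, time-resolved fluorescence Ex/Em 360/460 nm. IC50 by nonlinear regression.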
# [10] = target: Cathepsin D (Homo sapiens) (UniProt P07339); experiment: Inhibition of human recombinant cathepsin D using Mca-PLGL-Dpa-AR-NH2 as substrate up to 10 uM by FRET assay; method in brief: as §3
# [11] = Selectivity index, ratio of IC50 for human HepG2 cells to IC50 for chloroquine-sensitive Plasmodium falciparum 3D7 infected in human erythrocytes; format: toxicity, cell-based; settings: read-out: Ratio IC50
# Plasmodium [12] = experiment: Inhibition of Plasmodium plamepsin 2 using EDANS-CO-CH2-CH2-CO-ALERMFLSFP-Dap(DABCYL)OH as substrate up to 10 uM after 60 mins by fluorescence assay; method in brief: as §2
# Liver microsome [13] = experiment: Half-life in human liver microsomes at 1 uM by LC-MS/MS analysis; format: ADME; method in brief: as §1
# Cathepsin D (Homo sapiens), sequence (P07339 65-162 limits assumed): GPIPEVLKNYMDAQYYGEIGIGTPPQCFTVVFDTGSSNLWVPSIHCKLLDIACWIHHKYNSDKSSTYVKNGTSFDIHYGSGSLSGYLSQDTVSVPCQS
# Cathepsin D (Homo sapiens), sequence (P07339 169-412 limits assumed): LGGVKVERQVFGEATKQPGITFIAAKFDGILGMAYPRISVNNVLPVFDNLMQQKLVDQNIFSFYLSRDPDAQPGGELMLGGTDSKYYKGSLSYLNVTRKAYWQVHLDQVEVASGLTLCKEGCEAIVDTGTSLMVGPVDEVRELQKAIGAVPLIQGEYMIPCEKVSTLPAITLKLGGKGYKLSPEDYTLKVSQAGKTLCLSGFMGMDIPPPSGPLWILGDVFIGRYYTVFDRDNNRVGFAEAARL
# Beta-secretase 1 (Homo sapiens), sequence (P56817 whole entry): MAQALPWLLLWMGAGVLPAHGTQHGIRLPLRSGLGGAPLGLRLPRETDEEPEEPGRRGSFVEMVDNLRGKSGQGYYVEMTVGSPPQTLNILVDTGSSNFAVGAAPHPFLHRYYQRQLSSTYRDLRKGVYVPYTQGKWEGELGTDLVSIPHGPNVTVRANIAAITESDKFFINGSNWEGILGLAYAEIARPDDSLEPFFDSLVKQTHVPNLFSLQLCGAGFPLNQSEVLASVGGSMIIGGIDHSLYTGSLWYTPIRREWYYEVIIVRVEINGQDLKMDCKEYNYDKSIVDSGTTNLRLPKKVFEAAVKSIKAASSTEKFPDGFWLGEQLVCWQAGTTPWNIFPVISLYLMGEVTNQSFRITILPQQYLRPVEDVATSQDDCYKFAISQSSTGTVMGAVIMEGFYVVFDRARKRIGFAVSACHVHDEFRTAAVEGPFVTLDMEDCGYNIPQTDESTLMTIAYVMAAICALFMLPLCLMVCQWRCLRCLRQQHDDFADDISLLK
Structure (SMILES),IC50 (Plasmodium falciparum [1]),also measured
CCN1C(=O)N(CCC(C)C)C2(CCN(Cc3ccc(OC)cc3O)CC2)C1=O,940 nM,–
CCN1C(=O)N(Cc2ccc(OC)cc2)C2(CCN(Cc3cc(Cl)ccc3O)CC2)C1=O,560 nM,–
CCN1C(=O)N(CCC(C)C)C2(CCN(Cc3cc(Br)ccc3O)CC2)C1=O,210 nM,–
CCN1C(=O)N(CCC(C)C)C2(CCN(Cc3cccc(OC)c3)CC2)C1=O,16000 nM,–
CCN1C(=O)N(CCC(C)C)C2(CCN(Cc3cccc(Cl)c3)CC2)C1=O,14000 nM,–
CCN1C(=O)NC2(CCN(Cc3cc(Cl)ccc3O)CC2)C1=O,> 10000 nM,–
CCN1C(=O)N(CCC(C)C)C2(CCN(Cc3ccccn3)CC2)C1=O,> 10000 nM,–
CCN1C(=O)N(CCC(C)C)C2(CCN(Cc3cccc(OC)c3O)CC2)C1=O,6000 nM,–
CCN1C(=O)N(CC)C2(CCN(Cc3cc(Cl)ccc3O)CC2)C1=O,6700 nM,–
CC(C)CCN1C(=O)N(C(C)C)C(=O)C12CCN(Cc1cc(Cl)ccc1O)CC2,110 nM,–
CCN1C(=O)N(CCC(C)C)C2(CCN(Cc3cc(F)ccc3O)CC2)C1=O,1400 nM,–
CCN1C(=O)N(CCc2ccccc2)C2(CCN(Cc3cc(Cl)ccc3O)CC2)C1=O,290 nM,–
CCN1C(=O)N(CCC(C)C)C2(CCN(Cc3ccc(Cl)cc3O)CC2)C1=O,2100 nM,IC50 (HepG2): > 50000 nM
CCN1C(=O)N(C2CCCC2)C2(CCN(Cc3cc(Cl)ccc3O)CC2)C1=O,430 nM,–
CCN1C(=O)N(Cc2ccc(C(F)(F)F)cc2)C2(CCN(Cc3cc(Cl)ccc3O)CC2)C1=O,230 nM,–
CCN1C(=O)N(CCC(C)C)C2(CCN(Cc3cc(Cl)cc(Cl)c3O)CC2)C1=O,460 nM,–
CCN1C(=O)N(CCC(C)C)C2(CCN(Cc3ccc(OC)cc3OC)CC2)C1=O,7600 nM,–
CCN1C(=O)N(CCC(C)C)C2(CCN(Cc3cccc4cccnc34)CC2)C1=O,> 10000 nM,–
CCN1C(=O)N(CCC(C)C)C2(CCN(C(=O)c3ccccn3)CC2)C1=O,> 10000 nM,–
CC(C)CCN1C(=O)N(CCCc2ccncc2)C(=O)C12CCN(Cc1cc(Cl)ccc1O)CC2,610 nM,–
CCN1C(=O)N(CCC(C)C)C2(CCN(Cc3ccccc3O)CC2)C1=O,1100 nM,–

Structure (SMILES),IC50 (Plasmodium falciparum [1]),also measured
CCN1C(=O)N(CCC(C)C)C2(CCN(Cc3cc(Cl)ccc3O)CC2)C1=O,220 nM,t1/2 (Liver): 4 min; F (Rattus norvegicus [2]): 10%; t1/2 (Liver microsome [3]): 3 min; half-life [4]: 16.8 min; inhibition (Plasmodium [5]): inactive; IC50 (Plasmodium falciparum [6]): 220 nM; Vd (Rattus norvegicus [7]): 3.7 L/kg; inhibition [8]: inactive; inhibition [9]: inactive; inhibition [10]: inactive; IC50 (HepG2): 37000 nM; selectivity ratio [11]: > 100; inhibition (Plasmodium [12]): inactive; t1/2 (Liver microsome [13]): 9 min
CCN1C(=O)N(Cc2ccc(C#N)cc2)C2(CCN(Cc3cc(Cl)ccc3O)CC2)C1=O,1500 nM,–
CCN1C(=O)N(CCC(C)C)C2(CCN(Cc3cc(O)cc(Cl)c3)CC2)C1=O,760 nM,–
CCN1C(=O)N(CCC(C)C)C2(CCN(Cc3cc(C)ccc3O)CC2)C1=O,880 nM,–
CCN1C(=O)N(CCC(C)C)C2(CCN(Cc3ccc(O)c(Cl)c3)CC2)C1=O,2600 nM,–
CCN1C(=O)N(c2ccccc2)C2(CCN(Cc3cc(Cl)ccc3O)CC2)C1=O,3600 nM,–
CCN1C(=O)N(CCC(C)C)C2(CCN(Cc3cc(Cl)cnc3N)CC2)C1=O,> 10000 nM,–
CCN1C(=O)N(CCC(C)C)C2(CCN(Cc3cc(Cl)c(Cl)cc3O)CC2)C1=O,90 nM,inhibition (Plasmodium [5]): inactive; inhibition [8]: inactive; inhibition [9]: inactive; inhibition [10]: inactive; IC50 (HepG2): > 50000 nM; selectivity ratio [11]: > 500; inhibition (Plasmodium [12]): inactive
CCN1C(=O)N(CCC(C)C)C2(CCN(CCCO)CC2)C1=O,> 10000 nM,–
CC(C)CCN1C(=O)NC(=O)C12CCN(Cc1cc(Cl)ccc1O)CC2,> 10000 nM,–
CCN1C(=O)N(CCC(C)C)C2(CCN(Cc3c(O)ccc(Cl)c3Cl)CC2)C1=O,280 nM,–
CCN1C(=O)N(CCC(C)C)C2(CCN(C(=O)c3cc(Cl)ccc3O)CC2)C1=O,> 10000 nM,–
CCN1C(=O)N(CCC(C)C)C2(CCN(Cc3cccc(Cl)c3O)CC2)C1=O,1100 nM,–
CCN1C(=O)N(CCC(C)C)C2(CCN(Cc3cccnc3N)CC2)C1=O,> 10000 nM,–
CCN1C(=O)N(CCC(C)C)C2(CCN(Cc3cccc4cc[nH]c34)CC2)C1=O,3400 nM,–
CCN1C(=O)N(CCC(C)C)C2(CCNCC2)C1=O,> 10000 nM,–
CCN1C(=O)N(CCC(C)C)C2(CCN(Cc3c(O)cccc3Cl)CC2)C1=O,410 nM,–
CCN1C(=O)N(Cc2ccccc2)C2(CCN(Cc3cc(Cl)ccc3O)CC2)C1=O,560 nM,–
CCN1C(=O)N(CCC(C)C)C2(CCN(Cc3cc(OC)ccc3O)CC2)C1=O,560 nM,–
CC(C)CCN1C(=O)N(Cc2cccnc2)C(=O)C12CCN(Cc1cc(Cl)ccc1O)CC2,840 nM,–
CCN1C(=O)N(CCC(C)C)C2(CCN(Cc3cc(-c4ccccc4)ccc3O)CC2)C1=O,290 nM,IC50 (HepG2): > 50000 nM
